PPC-1+TRAIL kill: PPC-1 cancer cell killing with TRAIL present | PPC-1 cells + TRAIL, ATPLite viability luminescence | AID 1443 | hit rate 0.41% among 220,000 | cell killing (% activity), % at 4 µM or 5 µM;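 active means cell killing above 50% in the first pass at 4 µM, then a duplicate retest at 5 µM averaging 50% or more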;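 further: plate controls were cells with TRAIL plus DMSO for no effect and medium-only wells lacking cells for full effect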
HSP90 inh: blocks HSP90-mediated luciferase refolding in reticulocyte lysate; Rabbit reticulocyte lysate, luciferase refolding luminescence, 3 h; inhibition, % at 5.6 µM; hit rate 0.91% among 290,000; AID 1789;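 active means inhibition above the screen-wide mean plus 3 SD, computed separately per campaign, cut at about 16% in these data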;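 further: 0% = DMSO wells and 100% = 60 µM geldanamycin wells; inhibitors lower the luminescence because luciferase stays unfolded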
FLuc act counter: firefly luciferase counter-screen for stimulation assays. AID 1027. 200,000 tested, under 10 active. activation factor at 10 µM. ATPlite luciferase biochemical, luminescence, 10 min; 0 = ATP-free wells, 1 = DMSO control;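 active means luciferase activation factor, scaled between plate controls, of at least 2 with compound at 10 µM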
Target sequence (P08659 whole entry, looked up): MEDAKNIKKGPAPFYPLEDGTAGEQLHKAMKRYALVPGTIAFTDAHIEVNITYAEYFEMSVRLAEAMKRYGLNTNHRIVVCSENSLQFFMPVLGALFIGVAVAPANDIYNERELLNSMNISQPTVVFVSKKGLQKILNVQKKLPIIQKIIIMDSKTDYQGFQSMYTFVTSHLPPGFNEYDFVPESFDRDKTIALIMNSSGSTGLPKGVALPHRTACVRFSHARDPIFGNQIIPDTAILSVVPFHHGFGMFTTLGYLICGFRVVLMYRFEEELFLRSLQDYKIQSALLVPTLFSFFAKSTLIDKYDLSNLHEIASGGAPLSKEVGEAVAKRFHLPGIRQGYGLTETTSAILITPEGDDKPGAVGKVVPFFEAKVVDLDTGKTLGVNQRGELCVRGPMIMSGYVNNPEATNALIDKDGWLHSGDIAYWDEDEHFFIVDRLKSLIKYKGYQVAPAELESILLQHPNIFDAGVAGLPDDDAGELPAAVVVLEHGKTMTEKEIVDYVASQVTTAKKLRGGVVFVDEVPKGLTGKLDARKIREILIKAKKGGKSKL
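Material: Luciferase/luciferin reagent mix | Doses: Test compounds dosed from 2 mM stocks in 100% DMSO | Timing: 10 min incubation after luciferase reagent addition, room temperature | Measured by: Luminescence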
TRAIL sens C8: caspase-8 TRAIL sensitization; inhibition (viability loss, TRAIL sensitization), % at 10 µM; hit rate 1% among 360,000; AID 624354; NB7+C8 cells + TRAIL, ATPlite viability luminescence;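 active means compounds causing at least 50% loss of cell viability in the single-dose screen, relative to plate controls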
FLuc inhib CS: counter-screen for luciferase assay inhibitors: firefly luciferase inhibition. P08659. hit rate 1.5% among 200,000. AID 1006. inhibition, % at 10 µM. ATPLite firefly luciferase biochemical luminescence, 10 min;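 active means inhibition above about 50% when tested at 10 µM, limit read from the data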
Numbers without * were called inactive; nt = not tested or not shown. Most compounds without a hit are left out; they make up all but 2% or so of the library.

SMILES	PPC-1+TRAIL kill	HSP90 inh	FLuc act counter	TRAIL sens C8	FLuc inhib CS
CCC(=O)N1CCc2cc(S(=O)(=O)N3CCN(c4cc(C)ccc4C)CC3)ccc21	nt	2.6	nt	19.9	nt
COc1ccc2nc3cc(Cl)ccc3c(Nc3cc(CN4CCCC4)c(O)c(CN4CCCC4)c3)c2n1	nt	-2.7	nt	79.1*	nt
N/C(=N\OC(=O)Cc1ccccc1)c1cccnc1	-0.3	-1.3	1	5.0	1.7
Cc1ccc(C(=O)O/N=C/c2ccc3c(c2)OCO3)cc1	3.3	1.6	0.4	-6.8	58.8*
Cc1nn(C(=O)c2ccc3c(c2)OCO3)c(N)c1-c1ccccc1	6.5	10.8	0.2	4.4	80.4*
Cc1cc(CNC[C@H]2O[C@@H](n3ccc(=O)[nH]c3=O)[C@H](O)[C@@H]2O)no1	nt	nt	nt	5.3	nt
CC(C)c1cccc(-c2ccc3c(c2)S(=O)(=O)c2cccc(C(=O)NCc4ccccc4Cl)c2C3=O)c1	nt	nt	nt	67.7*	nt
CC(OC(=O)CC1CCCCC1)C(=O)Nc1ccc(F)cc1 (stereo not drawn)	nt	nt	nt	7.5	nt
COc1ccc(Oc2c(Cl)cnn(-c3ccc(F)cc3)c2=O)cc1	6.9	2.1	1	86.6*	0.2
O=C(COC(=O)c1ccc(Cl)nc1)c1ccc2c(c1)OCCO2	19.8	5.5	0.1	11.6	88.0*
CCn1c(=O)c(=O)[nH]c2cc(C(=O)NC(C)c3ccc(S(N)(=O)=O)cc3)ccc21 (stereo not drawn)	nt	-5.9	nt	-2.8	nt
COc1ccccc1NC(=O)/C=C/c1ccc2c(c1)OCO2	10.0	2.9	0.4	19.7	60.8*
COc1ccc(-c2nc3ccccc3n2Cc2ccccc2)cc1	7.7	1.2	1	4.5	4.8
CCOc1cc(C=NNC(=O)N(c2ccccc2)c2ccccc2)ccc1O	nt	nt	nt	62.6*	nt
Cc1nc2cc(NC(=O)c3ccc(Br)s3)ccc2s1	nt	0.2	nt	62.8*	nt
CC(=O)c1ccccc1OCCOc1ccccc1C(C)=O	nt	-1.6	nt	7.5	nt
COC1=CC(=O)OC(c2ccco2)C1 (stereo not drawn)	nt	nt	nt	-10.7	nt
COc1ccc(C(C(=O)NC2CCCCC2)N(C(=O)CCl)c2ccc(OC)cc2)cc1 (stereo not drawn)	35.0	3.8	1.1	95.9*	-7.6
CC(C)(C)OC(=O)NCCCC[C@H](NC(=O)c1[nH]cnc1C(=O)Nc1ccccc1)C(=O)OC(C)(C)C	3.3	nt	nt	58.8*	nt
Cc1oc(-c2cccc(Cl)c2)nc1CN1CCC(C(=O)NCCCN2CC(C)CC(C)C2)CC1 (stereo not drawn)	nt	-8.8	nt	54.4*	nt
CN(C)CCCn1cnc2c(c1=N)C(c1ccccc1)c1ccc3ccccc3c1O2 (stereo not drawn)	nt	0.7	nt	70.5*	nt
CCOc1ccc(C(=O)C(CCC(CN(C)C)C(=O)c2ccc(OCC)cc2)CN(C)C)cc1 (stereo not drawn)	31.6	-0.2	1	-3.0	-4.2
CCCCN(CC)CCCNC(=O)C1c2ccccc2C(=O)N(C)C1c1cn(C)c2ccccc12 (stereo not drawn)	-8.4	-0.3	1	61.4*	-3.4
CCOC(=O)c1sc(NC(=O)c2sccc2C)cc1C	35.3	0.2	0.5	33.6	46.2
Oc1ccc(/C=C/c2cc(O)cc(O)c2)cc1	31.8	7.2	0.2	39.4	80.4*
SMILES	PPC-1+TRAIL kill	HSP90 inh	FLuc act counter	TRAIL sens C8	FLuc inhib CS
COc1ccc(S(=O)(=O)N2CCOCC2)cc1NS(=O)(=O)c1ccc(F)c(F)c1	nt	nt	nt	5.5	nt
Cc1oc(-c2cc(Cl)cc(Cl)c2)cc1C(=O)NCCc1ccccc1	6.0	-4.7	1.1	0.5	-5.4
COc1cc(NC(=O)c2cc3cccc(OC)c3o2)cc(C(=O)Nc2cccc(C(F)(F)F)c2)c1	31.8	nt	nt	51.2*	nt
Cc1ccc(C(=O)Nc2nc3ccccc3s2)s1	45.6	15.7	0.4	48.8	59.9*
O=C(/C=C/c1ccc2c(c1)OCO2)NCc1ccncc1	-5.9	3.0	nt	2.1	nt
O=C(Nc1ccccc1NC(=O)c1c(F)c(F)c(F)c(F)c1F)c1c(F)c(F)c(F)c(F)c1F	-15.7	3.1	1.1	82.2*	-7.1
CC(=O)N1CCc2c(sc(NC(=O)C3CC3)c2-c2nc3ccccc3s2)C1	-19.1	-0.9	1.1	-2.2	-9.3
NC(COCc1ccccc1)c1csc(Nc2nncc3ccccc23)n1 (stereo not drawn)	nt	nt	nt	-7.2	nt
Cc1cc(C(=O)CSc2nncn2C)c(C)n1-c1ccccc1	24.5	8.4	0.3	40.0	68.6*
COc1ccc(-n2nc(C(=O)NCC(=O)N3CCN(c4ccccc4)CC3)c3ccccc3c2=O)c(OC)c1	nt	-0.9	nt	61.5*	nt
Cc1ccc(-n2nnnc2CCl)cc1	3.4	3.6	1	-1.9	-4.1
CCn1cc(CN2CCC(C(=O)Nc3cccc(-c4cccc(OC)c4)c3)CC2)c(C)n1	nt	3.5	nt	5.8	nt
COc1ccc(C(C(=O)NC2CCCCC2)N(C(=O)CCl)c2cccc(Cl)c2)cc1 (stereo not drawn)	58.7*	1.4	1	96.5*	-3.4
O=Cc1ccccc1OCCOc1ccc([N+](=O)[O-])cc1	-5.7	-3.8	1	1.7	-3.6
S=C1Cc2ccccc2N1	22.5	5.1	nt	59.8*	nt
COc1ccc(C(=O)O/N=C(\N)Cc2ccc(Cl)cc2)cc1OC	5.8	3.0	1.1	94.2*	-5.0
O=C(/C=C/c1ccccc1[N+](=O)[O-])Nc1cccc(S(=O)(=O)NC2=NCCCCC2)c1	nt	nt	nt	-24.0	nt
CC(C)(C)Cc1c(-c2ccccc2)nc2ccc(Cl)cn12	nt	nt	nt	4.5	nt
O=C(Nc1nc2ccccc2s1)c1cnccn1	37.3	6.0	0.4	34.2	59.3*
Cc1cccc2sc(N(CCCN(C)C)C(=O)c3ccc(S(=O)(=O)N4CCc5ccccc5C4)cc3)nc12	nt	7.6	nt	43.6	nt
c1ccc(-c2noc(-c3ccno3)n2)nc1	15.0	-1.6	nt	4.6	nt
Cn1ccc(C(=O)Nc2ccc3c(c2)OCCO3)n1	nt	12.3	nt	39.4	nt
CCCC(=O)N1CCN(c2ccc(NC(=O)c3cc4ccccc4o3)cc2Cl)CC1	29.9	0.6	1	53.6*	-3.2
Cc1ccc(-c2nn(CC(=O)NCc3cc(-c4nn(C)c(=O)c5ccccc45)ccc3C)c(=O)c3ccccc23)cc1	31.5	1.9	1.1	62.5*	-6.5
O=C(/C=C/c1ccnc2ccccc12)c1cccs1	26.2	6.1	0	30.9	96.3*
SMILES	PPC-1+TRAIL kill	HSP90 inh	FLuc act counter	TRAIL sens C8	FLuc inhib CS
COc1cccc(C(=O)/C=C/Nc2ccc(NC(C)=O)cc2)c1	-5.4	1.8	0.7	4.5	27.6
COc1ccc(C(=O)N=C2SC3CS(=O)(=O)CC3N2c2ccc(N(C)C)cc2)cc1OC (stereo not drawn)	nt	-2.0	nt	-2.0	nt
CCCCC(=O)N(C)c1c(CC)nc2c(OCC(N)=O)cccn12	nt	nt	nt	-5.6	nt
N#CCc1ccc(NC(=O)c2ccc(S(=O)(=O)N3CCOCC3)cc2)cc1	nt	-3.4	nt	-1.2	nt
O=C(NCCc1ccccc1)C(=O)NCC1OCCCN1S(=O)(=O)c1cc(F)ccc1F (stereo not drawn)	nt	16.2*	nt	3.9	nt
Cc1ccc(NC(=O)c2ccc([N+](=O)[O-])o2)c(C)c1	7.9	3.4	1.1	-2.0	-6.1
CCCn1c(/C=C/c2ccccc2)nc2ccccc21	36.6	1.4	0.3	52.6*	71.9*
CCNC(=O)N(C)c1c(CC)nc2ccc(C(=O)N3CCN(C(=O)c4ccco4)CC3)cn12	nt	nt	nt	2.0	nt
O=C(C[C@@H]1CC[C@H](NC(=O)Nc2ccc(F)cc2)[C@@H](CO)O1)NCc1cccc(F)c1	nt	nt	nt	-7.8	nt
O=C(NCc1ccccc1CN1CCCC1)c1ccc(Cl)c(S(=O)(=O)N2CCCC2)c1	nt	nt	nt	4.0	nt
O=[N+]([O-])c1cc(S(=O)(=O)N2CCCCCC2)ccc1F	30.9	2.6	1	74.7*	-3.7

High-throughput results from PubChem.
